According to ChEMBL document CHEMBL1145361, “3-Amino-1-alkyl-cyclopentane carboxamides as small molecule antagonists of the human and murine CC chemokine receptor 2” (Bioorg Med Chem Lett, 2007):

How the values were obtained:
[1] = Half life in Sprague-Dawley rat at 1 mg/kg, iv; format: ADME, organism-based; set-up: dose 1 mg/kg, route intravenous; conditions: in vivo
Summary of the method: (§1)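 Male Sprague–Dawley rats were dosed intravenously at 1.0 mg/kg and orally at 3.0 mg/kg. Clearance, volume of distribution, t1/2, Cmax, Tmax, oral bioavailability (F%) and AUC were determined, with oral AUC normalized.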

[2] = Bioavailability in Sprague-Dawley rat at 3 mg/kg, po; format: ADME, organism-based; conditions: in vivo; summary of the method: as §1
[3] = target: C-C chemokine receptor type 2 (Homo sapiens, UniProt P41597); test: Inhibition of Ca2+ flux in human monocytes; format: functional, cell-based
[4] = target: C-C chemokine receptor type 2 (Homo sapiens, UniProt P41597, I40L); test: Displacement of [125I]MCP1 from human CCR2 I40L mutant expressed in CHO cells; format: cell-based
Summary of the method: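 Radioligand competition was run at room temperature for 45 min in 50 mM Hepes, 5 mM MgCl2, 1 mM CaCl2, pH 7.4, with 0.5% BSA and protease inhibitors. The reaction was stopped by filtration through GF/B filters presoaked in 0.10% polyethyleneimine to separate bound from free ligand.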

[5] = Volume of distribution in Sprague-Dawley rat at 1 mg/kg, iv; format: ADME, organism-based; set-up: dose 1 mg/kg, route intravenous; conditions: in vivo, read-out: Vdss; summary of the method: as §1
[6] = target: C-C chemokine receptor type 2 (Mus musculus, UniProt P51683); test: Displacement of [125I]MCP1 from mouse CCR2 receptor expressed in CHO cells; format: cell-based
[7] = Tmax in Sprague-Dawley rat at 3 mg/kg, po; format: ADME, organism-based; set-up: dose 3 mg/kg, route oral; conditions: in vivo; summary of the method: as §1
[8] = Cmax in Sprague-Dawley rat at 3 mg/kg, po; format: ADME, organism-based; set-up: dose 3 mg/kg, route oral; conditions: in vivo; summary of the method: as §1
[9] = Half life in Sprague-Dawley rat at 3 mg/kg, po; format: ADME, organism-based; set-up: dose 3 mg/kg, route oral; conditions: in vivo; summary of the method: as §1
[10] = Clearance in Sprague-Dawley rat at 1 mg/kg, iv; format: ADME, organism-based; set-up: dose 1 mg/kg, route intravenous; conditions: in vivo; summary of the method: as §1
[11] = target: C-C chemokine receptor type 2 (Mus musculus) (UniProt P51683); test: Displacement of [125I]MCP1 from mouse CCR2 receptor expressed in CHO cells at 1 uM; format: cell-based
Sequence of C-C chemokine receptor type 2 (Mus musculus) (P51683 whole entry, looked up): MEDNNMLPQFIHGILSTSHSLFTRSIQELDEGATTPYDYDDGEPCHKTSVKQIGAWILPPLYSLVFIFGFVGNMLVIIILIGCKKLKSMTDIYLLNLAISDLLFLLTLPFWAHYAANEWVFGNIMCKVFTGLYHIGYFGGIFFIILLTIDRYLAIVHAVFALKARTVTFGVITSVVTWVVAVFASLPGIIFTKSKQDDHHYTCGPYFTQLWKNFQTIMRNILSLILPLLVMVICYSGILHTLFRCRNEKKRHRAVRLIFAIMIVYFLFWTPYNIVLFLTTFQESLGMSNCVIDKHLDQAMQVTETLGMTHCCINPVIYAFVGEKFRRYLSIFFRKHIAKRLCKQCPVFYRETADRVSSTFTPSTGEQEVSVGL

Sequence of C-C chemokine receptor type 2 (Homo sapiens, UniProt P41597, I40L) (P41597 whole entry I40L): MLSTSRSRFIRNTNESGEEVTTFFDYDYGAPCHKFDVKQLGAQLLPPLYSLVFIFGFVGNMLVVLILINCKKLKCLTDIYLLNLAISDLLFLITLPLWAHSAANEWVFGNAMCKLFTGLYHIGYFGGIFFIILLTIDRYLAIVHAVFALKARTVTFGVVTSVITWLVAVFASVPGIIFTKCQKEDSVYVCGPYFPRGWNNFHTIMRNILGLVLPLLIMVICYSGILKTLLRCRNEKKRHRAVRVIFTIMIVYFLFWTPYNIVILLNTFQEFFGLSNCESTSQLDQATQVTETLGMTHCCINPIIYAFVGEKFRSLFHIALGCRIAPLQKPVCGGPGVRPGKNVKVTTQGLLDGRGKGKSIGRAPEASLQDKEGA
Sequence of C-C chemokine receptor type 2 (Mus musculus, UniProt P51683) (P51683 whole entry): as the sequence (P51683 whole entry, looked up) above
Sequence of C-C chemokine receptor type 2 (Homo sapiens, UniProt P41597) (P41597 whole entry): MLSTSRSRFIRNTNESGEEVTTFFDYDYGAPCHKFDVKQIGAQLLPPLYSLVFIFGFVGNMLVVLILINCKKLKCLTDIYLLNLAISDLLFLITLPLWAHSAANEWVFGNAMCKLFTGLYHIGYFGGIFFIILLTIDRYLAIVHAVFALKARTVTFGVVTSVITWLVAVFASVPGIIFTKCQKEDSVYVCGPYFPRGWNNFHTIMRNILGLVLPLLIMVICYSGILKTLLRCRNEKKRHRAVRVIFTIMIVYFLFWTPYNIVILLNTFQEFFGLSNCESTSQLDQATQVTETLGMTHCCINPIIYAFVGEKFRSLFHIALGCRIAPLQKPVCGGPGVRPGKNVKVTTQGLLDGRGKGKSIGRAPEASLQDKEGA

| SMILES | IC50 [4] | IC50 [6] | also measured |
| --- | --- | --- | --- |
| CC(C)[C@]1(C(=O)NCc2cc(F)cc(C(F)(F)F)c2)CC[C@@H](N2CC[C@]3(C=Cc4ccccc43)[C@@H](C)C2)C1 | 3.1 nM | 5 nM | half-life [1]: 2.5 h; bioavailability [2]: 32%; IC50 [3]: 0.71 nM; Vd [5]: 2.99 L/kg; Tmax [7]: 0.83 h; Cmax [8]: 414 nM; half-life [9]: 2 h; clearance [10]: 19.4 mL/min/kg |
| CS[C@]1(C(=O)NCc2cc(F)cc(C(F)(F)F)c2)CC[C@@H](N2CC[C@]3(C=Cc4ccccc43)[C@@H](C)C2)C1 | 67 nM | 193 nM | – |
| CCC1(C(=O)NCc2cc(C(F)(F)F)cc(C(F)(F)F)c2)CCC(N2CC[C@]3(C=Cc4ccccc43)[C@@H](C)C2)C1 (stereo partly specified) | 10 nM | 17.5 nM | – |
| CC(C)[C@]1(C(=O)NCc2cc(C(F)(F)F)cc(C(F)(F)F)c2)CC[C@@H](N2CC[C@]3(C=Cc4ccccc43)[C@@H](C)C2)C1 | 7.6 nM | 15 nM | – |
| CCC[C@]1(C(=O)NCc2cc(C(F)(F)F)cc(C(F)(F)F)c2)CC[C@@H](N2CC[C@]3(C=Cc4ccccc43)[C@@H](C)C2)C1 | 16 nM | 44.3 nM | – |
| CCCCCCC1(C(=O)NCc2cc(C(F)(F)F)cc(C(F)(F)F)c2)CCC(N2CC[C@]3(C=Cc4ccccc43)[C@@H](C)C2)C1 (stereo partly specified) | 231 nM | 279 nM | – |
| C[C@H]1CN([C@@H]2CC[C@@](C(=O)NCc3cc(F)cc(C(F)(F)F)c3)(C3CC3)C2)CC[C@]12C=Cc1ccccc12 | 1.9 nM | 8 nM | IC50 [3]: 0.63 nM |
| CCCCCCC1(C(=O)NCc2cc(F)cc(C(F)(F)F)c2)CCC(N2CC[C@]3(C=Cc4ccccc43)[C@@H](C)C2)C1 (stereo partly specified) | 27 nM | 128 nM | – |
| COCC1(C(=O)NCc2cc(C(F)(F)F)cc(C(F)(F)F)c2)CCC(N2CC[C@]3(C=Cc4ccccc43)[C@@H](C)C2)C1 (stereo partly specified) | 15.5 nM | 93 nM | – |
| C[C@H]1CN([C@@H]2CC[C@H](C(=O)NCc3cc(C(F)(F)F)cc(C(F)(F)F)c3)C2)CC[C@]12C=Cc1ccccc12 | 20 nM | – | Activity [11]: 27% |
| CS[C@]1(C(=O)NCc2cc(C(F)(F)F)cc(C(F)(F)F)c2)CC[C@@H](N2CC[C@]3(C=Cc4ccccc43)[C@@H](C)C2)C1 | 28 nM | 351 nM | – |
| C[C@H]1CN(C2CCC(CC3CCC3)(C(=O)NCc3cc(F)cc(C(F)(F)F)c3)C2)CC[C@]12C=Cc1ccccc12 (single isomer, unassigned; diastereomer 4) [listing 2 of 2 here] | – | – | Activity [11]: 49% |
| C[C@H]1CN(C2CCC(C(=O)NCc3cc(C(F)(F)F)cc(C(F)(F)F)c3)(C3CC3)C2)CC[C@]12C=Cc1ccccc12 (stereo partly specified) | 6.5 nM | 45 nM | – |
| CC(C)C[C@]1(C(=O)NCc2cc(F)cc(C(F)(F)F)c2)CC[C@@H](N2CC[C@]3(C=Cc4ccccc43)[C@@H](C)C2)C1 | 3.9 nM | 7.5 nM | IC50 [3]: 2.04 nM |
| C[C@H]1CN([C@@H]2CC[C@](C)(C(=O)NCc3cc(C(F)(F)F)cc(C(F)(F)F)c3)C2)CC[C@]12C=Cc1ccccc12 | 9 nM | 126 nM | – |
| CSC[C@]1(C(=O)NCc2cc(C(F)(F)F)cc(C(F)(F)F)c2)CC[C@@H](N2CC[C@]3(C=Cc4ccccc43)[C@@H](C)C2)C1 | 13 nM | 65.5 nM | – |
| CC(C)C[C@]1(C(=O)NCc2cc(C(F)(F)F)cc(C(F)(F)F)c2)CC[C@@H](N2CC[C@]3(C=Cc4ccccc43)[C@@H](C)C2)C1 | 8 nM | 26 nM | – |
| C[C@H]1CN([C@@H]2CC[C@](C)(C(=O)NCc3cc(F)cc(C(F)(F)F)c3)C2)CC[C@]12C=Cc1ccccc12 | 4 nM | 57 nM | – |

More lines, main results first:

| IC50 [4] | IC50 [6] | SMILES | also measured |
| --- | --- | --- | --- |
| 135 nM | 559 nM | C[C@H]1CN(C2CCC(CC3CCC3)(C(=O)NCc3cc(F)cc(C(F)(F)F)c3)C2)CC[C@]12C=Cc1ccccc12 (single isomer, unassigned; diastereomer 3) | – |
| 5.5 nM | 15 nM | C[C@H]1CN(C2CCC(CC3CC3)(C(=O)NCc3cc(F)cc(C(F)(F)F)c3)C2)CC[C@]12C=Cc1ccccc12 (stereo partly specified) | – |
| 229 nM | – | C[C@H]1CN(C2CCC(CC3CCC3)(C(=O)NCc3cc(F)cc(C(F)(F)F)c3)C2)CC[C@]12C=Cc1ccccc12 (single isomer, unassigned; diastereomer 4) [listing 1 of 2 here] | – |
| 8.5 nM | 74 nM | COCC1(C(=O)NCc2cc(F)cc(C(F)(F)F)c2)CCC(N2CC[C@]3(C=Cc4ccccc43)[C@@H](C)C2)C1 (stereo partly specified) | – |
| 5 nM | 17 nM | CCCC1(C(=O)NCc2cc(F)cc(C(F)(F)F)c2)CCC(N2CC[C@]3(C=Cc4ccccc43)[C@@H](C)C2)C1 (stereo partly specified) | – |
| 3.5 nM | 17 nM | CSC[C@]1(C(=O)NCc2cc(F)cc(C(F)(F)F)c2)CC[C@@H](N2CC[C@]3(C=Cc4ccccc43)[C@@H](C)C2)C1 | – |
| 19 nM | 64 nM | C[C@H]1CN([C@@H]2CC[C@](CC3CCC3)(C(=O)NCc3cc(C(F)(F)F)cc(C(F)(F)F)c3)C2)CC[C@]12C=Cc1ccccc12 | – |
| 3.3 nM | 3.5 nM | CCC1(C(=O)NCc2cc(F)cc(C(F)(F)F)c2)CCC(N2CC[C@]3(C=Cc4ccccc43)[C@@H](C)C2)C1 (stereo partly specified) | – |
| 32 nM | 147 nM | C[C@H]1CN(C2CCC(CC3CCC3)(C(=O)NCc3cc(F)cc(C(F)(F)F)c3)C2)CC[C@]12C=Cc1ccccc12 (single isomer, unassigned; diastereomer 2) | – |
| 6.3 nM | 28 nM | C[C@H]1CN(C2CCC(CC3CCC3)(C(=O)NCc3cc(F)cc(C(F)(F)F)c3)C2)CC[C@]12C=Cc1ccccc12 (stereo partly specified) | – |
| 20 nM | 63.5 nM | C[C@H]1CN(C2CCC(CC3CC3)(C(=O)NCc3cc(C(F)(F)F)cc(C(F)(F)F)c3)C2)CC[C@]12C=Cc1ccccc12 (stereo partly specified) | – |
